Measured values: article PMC4240344 (Bioconjugate Chemistry, 2014)

Key:
[1] = test system: integrin αvβ3/αvβ5 in xenografted U87MG glioma tissues; set-up: species or system human; settings: xenografted U87MG glioma slices, 1 h incubation, tested at 0.1-100 μM
How it was run: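 U87MG xenografts were snap-frozen in OCT and cut into 5 μm slices. Slices were fixed in ice-cold acetone for 10 min and air-dried for 20 min, then incubated for 1 h with test compound at 0.1, 1.0, 10, 20, 50 or 100 μM. After three PBS washes and DAPI mounting, images were taken at 200× with equal exposure. Fluorescent area was given as % of total area against concentration.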

[2] = test system: integrin αvβ3/αvβ5 in xenografted U87MG glioma and human colon cancer tissues; assay: Tumor tissue staining: blocking and RGD-specificity experiments; settings: 100 μM; for Staining of tumor tissues (RGD specificity): xenografted U87MG glioma and human colon cancer tissues, same conditions
How it was run: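 Sections were frozen, acetone-fixed U87MG xenograft slices (5 μm) or deparaffinized, rehydrated human colon cancer slides. They were blocked with 10% goat serum (30 min, 37 °C), then incubated with 100 μM test compound for 1 h at RT, with or without 10 mM c(RGDfK)2 as blocker. After three PBS washes and DAPI mounting, ≥15 random fields per section were scored. Fluorescent area was given as % of total, mean ± standard deviation.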

[3] = test system: integrin αvβ3/αvβ5 in human carcinoma tissues; assay: Tumor tissue staining kinetics, time dependence, human carcinoma tissues; settings: 50 μM, 5-90 min
[4] = test system: integrin αvβ3/αvβ5 in human carcinoma tissues; assay: Tumor tissue staining, concentration dependence, human carcinoma tissues
How it was run: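 Human colon, squamous cell lung and gastric carcinoma slices (5 μm) were deparaffinized in xylene and rehydrated through graded alcohols. They were stained for 1 h with test compound at […], PBS-washed three times and mounted with DAPI medium. Images at 200× with equal exposure and equal brightness/contrast adjustment. Positive staining area was expressed as % of total area and plotted against concentration.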

[5] = test system: integrin αvβ3/αvβ5 in xenografted U87MG glioma tissues; set-up: species or system human; settings: peptide 100 μM, antibody 2.5 μg/mL, 5-120 min
How it was run: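 Frozen 5 μm slices of U87MG xenograft were fixed in ice-cold acetone for 10 min and air-dried at RT. They were incubated with 100 μM test compound at RT for 5, 15, 30, 60, 90 or 120 min, PBS-washed three times and mounted with DAPI medium. The antibody arm used 10% goat serum (30 min, 37 °C), then rabbit anti-integrin β3 (2.5 μg/mL) for the same times, then Cy3 goat anti-rabbit (1:100, 1 h). Images at 200× with equal exposure; positive area as % of total plotted against time.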

Row | Substance | Concentration range in which tissues were well stained [1] | Staining of xenografted U87MG glioma tissues in the absence of blocker ([2]; 1 h, room temperature) | Staining of tumor tissues (RGD specificity) [2] | Incubation time for positive staining of colon cancer tissues [3] | Minimal concentration for positive staining of colon carcinoma ([4]; human colon carcinoma slices, 1 h incubation, tested at 1-50 μM) | Staining of gastric carcinoma tissue ([4]; human gastric carcinoma tissue, 1-50 μM) | Concentration needed to achieve adequate fluorescence staining ([4]; human squamous cell lung cancer tissues, 1 h incubation) | Incubation time to achieve maximal fluorescent intensity [5]
1 | FITC-Glu[cyclo[Arg-Gly-Asp-D-Phe-Lys(SAA-PEG2-(1,2,3-triazole)-1-yl-4-methylamide)]]2 (bicyclic or more) [FITC-Galacto-RGD2] | 10 to 100 µM | successfully stained | positively stained | ≤ 15 min | ~5 µM | little staining | > 25 µM | ≤ 30 min
2 | FITC-E[c(RGDfK)]2 (bicyclic or more) [FITC-RGD2] |  |  | positively stained |  |  |  |  | 
3 | FITC-PEG4-E[PEG4-c(RGDfK)]2 (bicyclic or more) [FITC-3P-RGD2] |  |  | positively stained |  |  |  |  | 
